Consider 10 molecules from ChEMBL document CHEMBL3112440, “Design, synthesis, and SAR of a series of activated protein C (APC) inhibitors with selectivity against thrombin for the treatment of haemophilia” (Bioorg Med Chem Lett, 2014).

The structures appear in SMILES notation.

One data set addresses T1, Prothrombin (Homo sapiens, UniProt P00734). The data set is described as follows: Competitive inhibition of human thrombin using S-2366 as substrate.
Settings: not given
The method, boiled down:
(§1)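 Ki values were calculated from the IC50 values measured in the enzyme screening assays.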
By Ki is commonly meant a dissociation constant, usually derived from enzyme kinetics or from competition with a known ligand. A high value points to lower affinity. The molecule `N=C(N)c1ccc(CNC(=O)[C@H](Cc2cccc3ccccc23)NC(=O)[C@@H](CC2CCCCC2)NCC(=O)O)cc1` yielded a Ki of 6 µM.

The molecule `N=C(N)c1ccc(CNC(=O)C(CC2CCNCC2)NC(=O)[C@@H](CC2CCCCC2)NCC(=O)O)cc1` (mixture of isomers) returned a Ki of 6 µM.

`N#Cc1ccc(CC(NC(=O)[C@@H](CC2CCCCC2)NCC(=O)O)C(=O)NCc2ccc(C(=N)N)cc2)cc1` (mixture of isomers): the affinity, expressed as Ki, was 2 µM.

The molecule `N=C(N)c1ccc(CNC(=O)C(CCC2CCNCC2)NC(=O)[C@H](N)CC2CCCCC2)cc1` (mixture of isomers) yielded a Ki of 15 µM.

`N=C(N)c1ccc(CNC(=O)[C@H](Cc2ccc3ccccc3c2)NC(=O)[C@@H](CC2CCCCC2)NCC(=O)O)cc1`: the affinity corresponds to a Ki of 3 µM.

In turn, `N=C(N)c1ccc(CNC(=O)[C@H](Cc2ccccc2)NC(=O)[C@@H](CC2CCCCC2)NCC(=O)O)cc1` displayed a Ki of 3 µM.

Molecule `N=C(N)NCCC[C@H](NC(=O)[C@H](N)C1CCCCC1)C(=O)NCc1ccc(C(=N)N)cc1` gave a Ki of 1 µM.

Another data set deals with T2, Vitamin K-dependent protein C (Homo sapiens, UniProt P04070). The experiment in a line: Competitive inhibition of human APC using S-2366 as substrate.
Settings: not given
An outline of the steps: as §1
Consider `N=C(N)c1ccc(CNC(=O)[C@H](Cc2cccc3ccccc23)NC(=O)[C@@H](CC2CCCCC2)NCC(=O)O)cc1`, for which the Ki was found to be 0.3 µM.

Consider `N=C(N)c1ccc(CNC(=O)C(CC2CCNCC2)NC(=O)[C@@H](CC2CCCCC2)NCC(=O)O)cc1` (mixture of isomers), for which the Ki is 0.4 µM.

For `N#Cc1ccc(CC(NC(=O)[C@@H](CC2CCCCC2)NCC(=O)O)C(=O)NCc2ccc(C(=N)N)cc2)cc1` (mixture of isomers), the Ki worked out at 1.1 µM.

Molecule `N=C(N)c1ccc(CNC(=O)C(CCC2CCNCC2)NC(=O)[C@H](N)CC2CCCCC2)cc1` (mixture of isomers) returned a Ki of 0.9 µM.

The molecule `N=C(N)c1ccc(CNC(=O)[C@H](Cc2ccc3ccccc3c2)NC(=O)[C@@H](CC2CCCCC2)NCC(=O)O)cc1` displayed a Ki of 0.3 µM.

`N=C(N)c1ccc(CNC(=O)[C@H](Cc2ccccc2)NC(=O)[C@@H](CC2CCCCC2)NCC(=O)O)cc1` showed a Ki of 0.2 µM.

`N=C(N)NCCC[C@H](NC(=O)[C@H](N)C1CCCCC1)C(=O)NCc1ccc(C(=N)N)cc1` displayed a Ki of 0.5 µM.

The target in the next data set is T3, Coagulation factor VII (Homo sapiens, UniProt P08709).
T3 sequence (P08709 whole entry): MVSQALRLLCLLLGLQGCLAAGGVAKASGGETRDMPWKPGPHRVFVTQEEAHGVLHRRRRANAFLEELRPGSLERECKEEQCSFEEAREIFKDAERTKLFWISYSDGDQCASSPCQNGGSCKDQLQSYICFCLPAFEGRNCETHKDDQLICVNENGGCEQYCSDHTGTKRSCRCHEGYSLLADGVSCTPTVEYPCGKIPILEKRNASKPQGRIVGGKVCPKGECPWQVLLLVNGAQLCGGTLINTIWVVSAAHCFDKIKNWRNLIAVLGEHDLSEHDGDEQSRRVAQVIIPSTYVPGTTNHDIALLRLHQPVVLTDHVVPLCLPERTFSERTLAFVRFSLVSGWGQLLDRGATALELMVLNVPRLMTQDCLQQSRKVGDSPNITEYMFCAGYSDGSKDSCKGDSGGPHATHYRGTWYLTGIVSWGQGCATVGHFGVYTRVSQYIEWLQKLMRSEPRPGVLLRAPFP
The data set is described as follows: Inhibition of human coagulation factor 7a using spectrozyme as substrate preincubated for 300 seconds followed by substrate addition measured after 40 mins by spectrophotometric analysis in presence of tissue factor.
Settings: not given
The term IC50 denotes the point on the concentration scale where inhibition reaches its midpoint. As to `N=C(N)c1ccc(CNC(=O)[C@@H]2CCN2C(=O)[C@H](NCC(=O)O)C2CCCCC2)cc1`, the IC50 was found to be 3.3 µM.

Test system in another data set: not listed separately
The data set is described as follows: Lipophilicity, log D of the compound at pH 7.4 by chromatographic method. The class given is physicochemical. Particulars: buffer.
The chromatographic logD is a lipophilicity value derived from retention on a column. Low values mean lower lipophilicity, high ones higher lipophilicity. `N=C(N)c1ccc(CNC(=O)[C@H](Cc2cccc3ccccc23)NC(=O)[C@@H](CC2CCCCC2)NCC(=O)O)cc1` came in with a chromatographic logD of 1.97.

The target in a further data set is Coagulation factor XI (Homo sapiens, UniProt P03951). The data set is described as follows: Inhibition of human coagulation factor 11a using S-2366 as substrate preincubated for 300 seconds followed by substrate addition measured after 40 mins by spectrophotometric analysis.
Settings: not given
`N=C(N)c1ccc(CNC(=O)[C@@H]2CCN2C(=O)[C@H](NCC(=O)O)C2CCCCC2)cc1` returned an IC50 of 20 µM.

The target of the next data set is Coagulation factor X (Homo sapiens, UniProt P00742). The data set is described as follows: Inhibition of human coagulation factor 10a using S-2765 as substrate preincubated for 300 seconds followed by substrate addition measured after 40 mins by spectrophotometric analysis.
Settings: not given
On to `N=C(N)c1ccc(CNC(=O)[C@@H]2CCN2C(=O)[C@H](NCC(=O)O)C2CCCCC2)cc1`, for which it took 21 µM to reach half-maximal inhibition (IC50).

The next data set is filed under the species Homo sapiens. The data set is described as follows: Selectivity ratio of IC50 for human thrombin to IC50 for human APC.
Settings: not given
Turning to `N=C(N)c1ccc(CNC(=O)[C@@H](CC2CCCN2)NC(=O)[C@@H](CC2CCCCC2)NCC(=O)O)cc1` (mixture of isomers), the Ratio IC50 worked out at 1.

As for `N=C(N)c1ccc(CNC(=O)C(CCC2CCNCC2)NC(=O)[C@@H](NCC(=O)O)C2CCCCC2)cc1` (mixture of isomers), the Ratio IC50 is 1.

As for `N=C(N)c1ccc(CNC(=O)[C@H](Cc2cccc3ccccc23)NC(=O)[C@@H](CC2CCCCC2)NCC(=O)O)cc1`, the Ratio IC50 came out at 11.

Consider `N=C(N)c1ccc(CNC(=O)C(CC2CCNCC2)NC(=O)[C@@H](CC2CCCCC2)NCC(=O)O)cc1` (mixture of isomers), for which the Ratio IC50 worked out at 9.1.

Turning to `N#Cc1ccc(CC(NC(=O)[C@@H](CC2CCCCC2)NCC(=O)O)C(=O)NCc2ccc(C(=N)N)cc2)cc1` (mixture of isomers), the Ratio IC50 amounted to 5.4.

For the molecule `N=C(N)c1ccc(CNC(=O)C(CCC2CCNCC2)NC(=O)[C@H](N)CC2CCCCC2)cc1` (mixture of isomers), the Ratio IC50 was 8.9.

Regarding `N=C(N)c1ccc(CNC(=O)[C@H](Cc2ccc3ccccc3c2)NC(=O)[C@@H](CC2CCCCC2)NCC(=O)O)cc1`, the Ratio IC50 came out at 5.3.

With `N=C(N)c1ccc(CNC(=O)[C@H](Cc2ccccc2)NC(=O)[C@@H](CC2CCCCC2)NCC(=O)O)cc1`, the Ratio IC50 is 9.1.

For the molecule `N=C(N)NCCC[C@H](NC(=O)[C@H](N)C1CCCCC1)C(=O)NCc1ccc(C(=N)N)cc1`, the Ratio IC50 was 1.2.

In the next data set the target is T1, Prothrombin. The experiment in a line: Inhibition of human thrombin using S-2366 as substrate preincubated for 300 seconds followed by substrate addition measured after 40 mins by spectrophotometric analysis.
Settings: not given
`N=C(N)c1ccc(CNC(=O)[C@@H](CC2CCCN2)NC(=O)[C@@H](CC2CCCCC2)NCC(=O)O)cc1` (mixture of isomers) showed an IC50 above 44 µM.

`N=C(N)c1ccc(CNC(=O)C(CCC2CCNCC2)NC(=O)[C@@H](NCC(=O)O)C2CCCCC2)cc1` (mixture of isomers) displayed an IC50 above 44 µM.

On to `N=C(N)c1ccc(CNC(=O)[C@H](Cc2cccc3ccccc23)NC(=O)[C@@H](CC2CCCCC2)NCC(=O)O)cc1`, for which inhibition was half-maximal at 12 µM (IC50).

Turning to `N=C(N)c1ccc(CNC(=O)C(CC2CCNCC2)NC(=O)[C@@H](CC2CCCCC2)NCC(=O)O)cc1` (mixture of isomers), the IC50 worked out at 12 µM.

Molecule `N#Cc1ccc(CC(NC(=O)[C@@H](CC2CCCCC2)NCC(=O)O)C(=O)NCc2ccc(C(=N)N)cc2)cc1` (mixture of isomers) yielded an IC50 of 3.8 µM.

`N=C(N)c1ccc(CNC(=O)C(CCC2CCNCC2)NC(=O)[C@H](N)CC2CCCCC2)cc1` (mixture of isomers): the IC50 was determined as 28 µM.

Molecule `N=C(N)c1ccc(CNC(=O)[C@H](Cc2ccc3ccccc3c2)NC(=O)[C@@H](CC2CCCCC2)NCC(=O)O)cc1` registered an IC50 of 5.2 µM.

`N=C(N)c1ccc(CNC(=O)[C@H](Cc2ccccc2)NC(=O)[C@@H](CC2CCCCC2)NCC(=O)O)cc1` yielded an IC50 of 6.1 µM.

`N=C(N)NCCC[C@H](NC(=O)[C@H](N)C1CCCCC1)C(=O)NCc1ccc(C(=N)N)cc1` had an IC50 of 1.9 µM.

Another data set concerns the target T2, Vitamin K-dependent protein C. The experiment in a line: Inhibition of human APC using S-2366 as substrate preincubated for 300 seconds followed by substrate addition measured after 40 mins by spectrophotometric analysis.
Settings: not given
`N=C(N)c1ccc(CNC(=O)[C@@H](CC2CCCN2)NC(=O)[C@@H](CC2CCCCC2)NCC(=O)O)cc1` (mixture of isomers) registered an IC50 above 44 µM.

In turn, `N=C(N)c1ccc(CNC(=O)C(CCC2CCNCC2)NC(=O)[C@@H](NCC(=O)O)C2CCCCC2)cc1` (mixture of isomers) had an IC50 above 44 µM.

`N=C(N)c1ccc(CNC(=O)[C@@H]2CCN2C(=O)[C@H](NCC(=O)O)C2CCCCC2)cc1` displayed an IC50 of 1.3 µM.

Molecule `N=C(N)c1ccc(CNC(=O)[C@H](Cc2cccc3ccccc23)NC(=O)[C@@H](CC2CCCCC2)NCC(=O)O)cc1` yielded an IC50 of 1.1 µM.

On to `N=C(N)c1ccc(CNC(=O)C(CC2CCNCC2)NC(=O)[C@@H](CC2CCCCC2)NCC(=O)O)cc1` (mixture of isomers), for which the IC50 was 1.3 µM.

In the case of `N#Cc1ccc(CC(NC(=O)[C@@H](CC2CCCCC2)NCC(=O)O)C(=O)NCc2ccc(C(=N)N)cc2)cc1` (mixture of isomers), the IC50 turned out to be 3.8 µM.

Regarding `N=C(N)c1ccc(CNC(=O)C(CCC2CCNCC2)NC(=O)[C@H](N)CC2CCCCC2)cc1` (mixture of isomers), the IC50 amounted to 3.1 µM.

`N=C(N)c1ccc(CNC(=O)[C@H](Cc2ccc3ccccc3c2)NC(=O)[C@@H](CC2CCCCC2)NCC(=O)O)cc1` returned an IC50 of 0.98 µM.

In the case of `N=C(N)c1ccc(CNC(=O)[C@H](Cc2ccccc2)NC(=O)[C@@H](CC2CCCCC2)NCC(=O)O)cc1`, the IC50 is 0.67 µM.

On to `N=C(N)NCCC[C@H](NC(=O)[C@H](N)C1CCCCC1)C(=O)NCc1ccc(C(=N)N)cc1`, for which the IC50 is 1.6 µM.
